Measurements from PubChem BioAssay.
Unmarked numbers belong to inactive results. Records with an inconclusive call do not appear. Active and inactive are the calls of the source.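 The calls were made as follows, unless noted: active = growth inhibition above 25% in both replicates, a cutoff set 3 SD above the mean; inconclusive = above 25% in only one replicate; inactive = the rest.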

Assays:
[1] = OD615 S. cerevisiae growth inhibition, permissive medium, pilot counter-assay, permissive growth control for S. cerevisiae lifespan shortening project (AID 705); settings: OD615, 24 h, at 10 µM, hits give high values
Summary of the method: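 System – S. cerevisiae with engineered DeaD lifespan system · Buffer or medium – SC raffinose/galactose permissive medium · Schedule – cells pre-grown 4 h, then 24 h compound exposure, 30 °C humidified · Technique – culture turbidity as optical density at 615 nm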

[2] = Restrictive medium S. cerevisiae growth inhibition, OD615, pilot screen of yeast lifespan reduction project, restrictive growth control (AID 706;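 active = growth inhibition above a set limit, 3 SD over mean compound inhibition, in both replicates, cut at about 43% in these data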;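 also: modified DeaD lifespan yeast strain shifted to restrictive glucose medium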); settings: OD615, 48 h, at 10 µM, hits give high values
Summary of the method: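 Material: engineered S. cerevisiae DeaD strain / Medium: glucose-based CSMM-D restrictive medium / Compound: single dose of 10 µM compound final, 0.25% DMSO / Timing: 4 h pre-incubation, 48 h exposure at 30 °C / Technique: OD615 absorbance reading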

[3] = viability gain of MRP-1-high H69AR cells under doxorubicin, pilot screen, MRP-1 activator project, CellTiter-Glo, duplicate (AID 807;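 active = viability increase at or above a cutoff of the median across tested compounds plus 3 SD, cut at about 8.5% in these data, passing the limit was not always enough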;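 also: compound pretreatment 18-22 h then 72 h combined with doxorubicin; 0% = doxorubicin alone and 100% = vehicle without doxorubicin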); settings: H69AR viability with doxorubicin, CellTiter-Glo luminescence; at 10 µM; hits give high values
[4] = growth suppression of beta-catenin knockout HCT116, pilot screen, human colon tumor cells (AID 823;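 active = cell viability at or below a set limit in both duplicate runs, the limit being the all-compound median minus 4 SD, cut at about 23% in these data, passing the limit was not always enough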;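 also: 0% = wells killed by 20 µM Hyamine and 100% = untreated DMSO cell wells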); settings: CellTiter-Glo, 60 h, at 10 µM, hits give low values
[5] = growth suppression of PTEN-deleted HCT116, pilot screen, cell-based, HCT116 clonal line, CellTiter-Glo (AID 824;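 active = viability at or below 27.92% in each of two runs, the all-compound median minus 4 SD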;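 also: 0% = 20 µM Hyamine control and 100% = vehicle cell control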); settings: 60 h, at 10 µM, hits give low values
[6] = inhibitors of the yeast RAM network, pilot screen, dse1pr::URA3 reporter, 5-FOA selection (AID 869;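 active = inhibition over a set limit, the all-compound mean plus 3 SD, in both replicate runs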;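 also: 0% = DMSO wells with no growth and 100% = 10 µM 1-NA-PP1 with full growth; RAM network block rescues cells from 5-FOA so hits raise OD615 growth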); settings: S. cerevisiae dse1pr::URA3 5-FOA growth, OD615, 2 d; at 10 µM; hits give high values; strain carries analog-sensitive mutant Cbk1 kinase
[7] = RAM signaling pathway blockade in yeast – S. cerevisiae, Pdr1DBD-CYC8 efflux-inhibited sensitized strain, primary screen (AID 1298;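 active = RAM network inhibition above 8.4% in each of two replicates, 3 SD over the compound average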;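 also: 0% = DMSO untreated cells without growth and 100% = 10 µM 1-NA-PP1 full growth; higher means more yeast growth rescued from 5-FOA killing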); settings: S. cerevisiae cbk1-as DSE1-URA3 strain, 5-FOA growth OD615, 2 d; at 50 µM; hits give high values

SMILES	growth inhibition [1]	growth inhibition [2]	viability increase [3]	viability [4]	viability [5]	inhibition [6]	RAM network inhibition [7]
Nc1cccc(C(=O)Nc2ccc3nc(-c4cccnc4)[nH]c3c2)c1	-2%	-4.3%	-1.88%	109%	102%	2.84%	6.1%
COc1cccc(C2CC(c3ccccc3OC)n3nc(N)nc3N2)c1 (stereo unspecified)	-0.495%	6.87%	-1.09%	98.1%	95.2%	1.06%	1.98%
COCC(C)NC(=O)NC1(C(F)(F)F)Oc2ccc(Cl)cc2O1 (stereo unspecified)	-10%	-25.1%	-5.78%	32.7%	38%	0.985%	4.1%
CC(C)c1ccc2c(c1)C(=O)NC(C)(C)C2	-8.81%	-11.3%	-2.07%	116%	97.8%	1.88%	4.27%
COc1ccc(OCC(=O)N(C)Cc2ccccc2)cc1	-3.42%	1.48%	-2.43%	96%	91.7%	0.72%	0.61%
CC(c1ccccc1F)n1cc(C(=O)NCc2ccncc2)nn1 (stereo unspecified)	-19.2%	-8.25%	-0.75%	96.3%	94.9%	1.86%	4.53%
O=C(Nc1ccc2ccccc2c1)c1cccnc1	-3.92%	2.79%	-3.85%	93.2%	81.5%	1.27%	4.91%
CCn1c(C(C)NC(=O)c2cccs2)nc2ccccc21 (stereo unspecified)	-1.68%	-9.03%	-1.68%	103%	91.9%	1.33%	6.3%
CCOc1ccc(Nc2ncnc3c2cnn3-c2ccccc2)cc1	-3.8%	3.48%	2.06%	106%	108%	1.29%	2.91%
CC(C)(C)NC(=O)C1CN(S(=O)(=O)c2ccccc2)CCN1S(=O)(=O)c1ccccc1 (stereo unspecified)	5.33%	-4.14%	-1.07%	97.3%	97.1%	2.74%	2.81%
Cc1sc2nc(SCC(=O)NCc3ccco3)[nH]c(=O)c2c1C	-4%	-4.97%	-3.92%	106%	101%	2.67%	5.12%
CCCCCn1c(N(C)Cc2ccccc2)nc2c1c(=O)[nH]c(=O)n2C	-4.46%	-2.36%	-0.81%	74%	69.3%	0.435%	1.07%
O=C(NCCO)c1ccc(-c2nnc(N3CCOCC3)c3ccccc23)cc1	-8.54%	-14.4%	0.15%	89.1%	89.6%	0.425%	3.24%
COC(=O)C1=C(C)N(c2cc(Cl)cc(Cl)c2)C(=O)C1	-2.8%	-18.3%	-6.24%	28.2%	45.7%	0.14%	2.04%
O=C1c2ccccc2C(O)N1Cc1ccc2c(c1)OCO2 (stereo unspecified)	4.13%	-0.895%	-0.74%	103%	106%	0.38%	1.6%
COc1ccc(Cc2nnc(-c3cccc(C)c3)o2)cc1OC	-11.4%	2.94%	1.15%	95.4%	84.4%	1.84%	7.99%
Cc1cc(C)nc(SCC(=O)NCc2ccco2)n1	3.65%	6.47%	-5.58%	70.6%	78.4%	-0.38%	2.1%
COc1cc(C(c2sc3nc(C)nn3c2O)N2CCc3ccccc3C2)cc(OC)c1OC (stereo unspecified)	3.55%	-1.53%	-1.3%	110%	96.1%	1.23%	2.85%
O=C(CC1Oc2ccccc2NC1=O)NCc1ccccc1 (stereo unspecified)	0.945%	-4.32%	-0.93%	105%	100%	3.42%	4.73%
CCOCCn1c(SCc2ccc(C)cc2)nc2c1c(=O)[nH]c(=O)n2C	-5.33%	3.62%	-3.46%	92.5%	95.1%	1.49%	4.28%
CC(=O)C1=C(C)N=c2s/c(=C/c3ccc4c(c3)OCO4)c(=O)n2C1c1ccc(N(C)C)cc1 (stereo unspecified)	-9.92%	-9.9%	-1.24%	93.2%	89.5%	1.13%	4.19%
Cc1ccc(C(c2sc3ncnn3c2O)N2CCC(C)CC2)cc1 (stereo unspecified)	1.13%	10.3%	3.76%	102%	90.2%	1.9%	2.69%
Cc1c2cn[nH]c(=O)c2c(C)n1Cc1ccc(F)cc1	-17.7%	-15%	-3.21%	90.7%	98.5%	1.83%	5.11%
CN(C)c1nc(Oc2ccc(C(=O)OCC(=O)Nc3ccccc3)cc2)nc(N(C)C)n1	5.09%	5.01%	-3.31%	95.6%	94.3%	2.15%	1.24%

SMILES	growth inhibition [1]	growth inhibition [2]	viability increase [3]	viability [4]	viability [5]	inhibition [6]	RAM network inhibition [7]
O=C(NCC1CCCO1)c1ccc2c(c1)OCO2 (stereo unspecified)	-3.01%	6%	0.18%	98.4%	94.3%	0.385%	3.13%
CCOC(=O)c1c(NC(=O)c2cccs2)sc2c1CCCC2	-6.96%	-21.1%	-4.82%	101%	83.5%	3.56%	8%
Cn1cccc1Cc1nnc(SCC(=O)NCc2ccccc2Cl)n1-c1ccc(F)cc1	-7.31%	9.87%	-5%	87%	86.5%	1.92%	8.74%
CCOC(=O)N1CCc2c(sc(NC(C)=O)c2C(N)=O)C1	-5.06%	-16.1%	-1.9%	103%	99.3%	1.6%	0.58%
Cc1cc(C)nc(N(C#N)Cc2ccccc2Cl)n1	-8.69%	4.5%	-3.71%	99.7%	95.5%	1.48%	-0.21%
Nc1ccccc1SCc1cn2cccnc2n1	1.29%	12%	-2.43%	109%	98%	2.13%	3.55%
COc1ccc(N(CC(=O)Nc2cc(OC)ccc2OC)S(=O)(=O)c2c(C)nn(C)c2C)cc1	-7.47%	-15.8%	-4.82%	95.6%	81%	1.36%	0.21%
COc1ccc(NC2=C(C)C(=O)CC2)cc1	7.55%	-3.12%	-4.82%	65.9%	69.5%	0.505%	1.49%
CCCCC(=O)Nc1nc2c(OC)ccc(OC)c2s1	-5.01%	1.46%	-2.98%	97.5%	98.3%	0.87%	3.86%
CC1CC=C2C(C#N)=C(N)C(C#N)(C#N)C(c3cccs3)C2C1 (stereo unspecified)	-11%	-6.39%	-4.25%	85.5%	85.7%	2.66%	3.84%
O=C(Nc1ccc(-c2nc3cccnc3s2)cc1)c1ccc(Br)o1	11.6%	19.6%	3.03%	105%	101%	1.11%	0.96%
CC(=O)Oc1ccc(N2C(=O)C3C4C=CC(O4)C3C2=O)cc1 (stereo unspecified)	14.2%	27.7%	-1.46%	92.1%	101%	2.19%	0.14%
Oc1c(/C=N/c2ncn[nH]2)ccc2ccccc12	-9.29%	-4.74%	-0.29%	98.3%	101%	-0.085%	-1.12%
O=C1CSC(c2nn(-c3ccccc3)cc2-c2cc3ccccc3oc2=O)N1Cc1ccco1 (stereo unspecified)	-1.13%	1.33%	-4.75%	77.4%	76.9%	2.16%	2.95%
Cc1ccc(-c2nn3c(C)nnc3s2)cc1NC(=O)c1ccc(OC(C)C)cc1	12.3%	56% (active)	-4.84%	79.4%	68.4%	0.855%	7.25%
COc1ccc(CNC(=O)c2onc(C)c2Cl)cc1	-14.2%	-17.2%	-1.96%	96%	93.7%	2.31%	4.91%
CCOc1ccc(-n2c(SC(C)C(=O)OC)nc3c(c2=O)SCC3)cc1 (stereo unspecified)	-6.67%	-19.6%	-1.08%	89.6%	92.2%	0.355%	5.59%
CCOc1cccc(C(=O)Nc2nnc(-c3ccco3)s2)c1	-7.86%	-7.51%	-0.2%	103%	104%	3.44%	2.28%
CC(=O)CCC(=O)NCCc1ccccc1F	-5.29%	9.55%	0.02%	94.8%	97.2%	0.02%	0.25%
CCNc1nc(C)nc2c1oc1ccccc12	-8.28%	-30.6%	0.92%	101%	89.5%	1.81%	3.64%
O=C(Cn1ncc2c1-c1ccccc1OC2)Nc1nc2ccccc2s1	-6.12%	18.7%	-6.71%	93.9%	84.5%	0.785%	-2.15%
Cc1ccc(S(=O)(=O)N(C)CCCC(=O)Nc2ccncc2)cc1	-2.16%	-6.8%	-0.64%	79.4%	79%	0.13%	1.94%
Cc1nnc(SCC(=O)Nc2ccc3c(c2)COC3=O)n1-c1ccccc1	-9.99%	0.555%	-0.13%	98.8%	92.8%	3.27%	1.16%
N#Cc1c2n(c3c(=O)n(Cc4ccc(Cl)cc4)cnc13)CCCC2	-12.5%	-5.03%	1.08%	93.8%	87%	0.755%	4.22%
